Results as given in ChEMBL document CHEMBL1817572, “New, potent, selective, and short-acting peptidic V1a receptor agonists” (J Med Chem, 2011).
Bridge positions count the residues as written; N and C are the ends. Square brackets hold non-standard residues; d marks the D form. Peptide text beside a SMILES is read from it. * marks the point of attachment. Ala(4-thiazolyl) = N[C@@H](Cc1cscn1)C(=O)O; Ala(2-furyl) = N[C@@H](Cc1ccco1)C(=O)O; Orn(iPr) = CC(C)NCCC[C@H](N)C(=O)O; 2Thi = N[C@@H](Cc1cccs1)C(=O)O; Orn = NCCC[C@H](N)C(=O)O; Dab = NCC[C@H](N)C(=O)O; Ac4c = NC1(C(=O)O)CCC1; NHiBu = CC(C)CN*; NHOH = ON*

Tests used:
Oxytocin receptor = biological target: T1, Oxytocin receptor (Homo sapiens, UniProt P30559); assay: Agonist activity at human OT receptor expressed in CHO-K1 cells by luciferase reporter gene assay; assay type: functional, cell-based
T1 sequence (P30559 whole entry): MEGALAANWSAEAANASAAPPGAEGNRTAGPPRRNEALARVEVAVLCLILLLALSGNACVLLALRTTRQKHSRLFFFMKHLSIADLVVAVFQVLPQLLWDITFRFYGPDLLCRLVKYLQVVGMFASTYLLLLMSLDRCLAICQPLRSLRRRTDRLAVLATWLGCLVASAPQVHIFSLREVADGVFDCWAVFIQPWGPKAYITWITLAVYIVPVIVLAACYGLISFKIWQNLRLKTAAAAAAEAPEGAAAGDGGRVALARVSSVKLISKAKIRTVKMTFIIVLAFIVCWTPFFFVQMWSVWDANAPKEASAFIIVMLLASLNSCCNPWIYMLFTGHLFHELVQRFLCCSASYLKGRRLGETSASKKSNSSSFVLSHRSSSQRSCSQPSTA

Homo sapiens [1] = organism: Homo sapiens; assay: Selectivity ratio of EC50 for human vasopressin V1b receptor to EC50 for human vasopressin V1a receptor
Homo sapiens [2] = organism: Homo sapiens; assay: Selectivity ratio of EC50 for human oxytocin receptor to EC50 for human vasopressin V1a receptor
[3] = biological target: T2, Oxytocin receptor (Homo sapiens) (UniProt P30559); assay: Partial agonist activity at human OT receptor expressed in CHO-K1 cells by luciferase reporter gene assay; assay type: functional, cell-based
T2 sequence (whole entry): T1 sequence (P30559 whole entry)
Method in brief: (§1)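 Same luciferase reporter systems (OT in stable CHO-K1, V1b in stable Flp-In-293, each with transient NFAT-luciferase; V1a in HEK293 with NFAT-luciferase, V2 in HEK293 with CRE-luciferase). Peptides added for 5 h at 37 °C two days post-transfection, luminescence read. Partial agonism means efficacy <70%.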

Vasopressin V2 receptor [4] = biological target: T3, Vasopressin V2 receptor (Homo sapiens, UniProt P30518); assay: Agonist activity at recombinant human vasopressin V2 receptor expressed in HEK293 cells by luciferase reporter gene assay; assay type: functional, cell-based
Vasopressin V1b receptor = biological target: T4, Vasopressin V1b receptor (Homo sapiens, UniProt P47901); assay: Agonist activity at recombinant human vasopressin V1b receptor expressed in Flp-In-293 cells by luciferase reporter gene assay; assay type: functional, cell-based; conditions: read-out: EC50
T4 sequence (P47901 whole entry): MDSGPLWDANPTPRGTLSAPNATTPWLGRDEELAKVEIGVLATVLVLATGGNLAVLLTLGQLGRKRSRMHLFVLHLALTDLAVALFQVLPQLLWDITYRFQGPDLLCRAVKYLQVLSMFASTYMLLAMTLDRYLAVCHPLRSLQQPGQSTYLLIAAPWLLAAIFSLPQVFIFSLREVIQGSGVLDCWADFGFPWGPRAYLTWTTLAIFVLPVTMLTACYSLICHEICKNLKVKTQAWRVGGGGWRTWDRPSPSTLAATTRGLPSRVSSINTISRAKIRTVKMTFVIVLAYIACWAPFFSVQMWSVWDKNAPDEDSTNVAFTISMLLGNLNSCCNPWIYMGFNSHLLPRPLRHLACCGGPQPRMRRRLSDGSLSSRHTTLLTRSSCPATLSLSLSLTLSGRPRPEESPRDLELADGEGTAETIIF
Method in brief: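 Reporter gene assays in HEK293 cells transiently cotransfected with V1a (human or rat) or human V2 receptor vector plus NFAT-luciferase (V1a) or CRE-luciferase (V2) reporter; V1b in Flp-In-293 stably expressing receptor, OT in CHO-K1 stably expressing receptor, both transiently transfected with NFAT-luciferase. Two days post-transfection, peptides added for 5 h at 37 °C, lysis with luciferin, luminescence read.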

[5] = biological target: Vasopressin V1a/V2 (Homo sapiens) (UniProt P30518+P37288); assay: Selectivity ratio of EC50 for human vasopressin V2 receptor to EC50 for human vasopressin V1a receptor
Vasopressin V1a receptor [6] = biological target: Vasopressin V1a receptor (Homo sapiens, UniProt P37288); assay: Agonist activity at recombinant human vasopressin V1a receptor expressed in HEK293 cells by luciferase reporter gene assay; assay type: functional, cell-based; conditions: read-out: EC50
Vasopressin V1a receptor [7] = biological target: Vasopressin V1a receptor (Rattus norvegicus, UniProt P30560); assay: Agonist activity at recombinant rat vasopressin V1a receptor expressed in HEK293 cells by luciferase reporter gene assay; assay type: functional, cell-based
Vasopressin V2 receptor [8] = biological target: T3, Vasopressin V2 receptor; assay: Partial agonist activity at recombinant human vasopressin V2 receptor expressed in HEK293 cells by luciferase reporter gene assay; assay type: functional, cell-based; method in brief: as §1

T3 sequence (P30518 whole entry): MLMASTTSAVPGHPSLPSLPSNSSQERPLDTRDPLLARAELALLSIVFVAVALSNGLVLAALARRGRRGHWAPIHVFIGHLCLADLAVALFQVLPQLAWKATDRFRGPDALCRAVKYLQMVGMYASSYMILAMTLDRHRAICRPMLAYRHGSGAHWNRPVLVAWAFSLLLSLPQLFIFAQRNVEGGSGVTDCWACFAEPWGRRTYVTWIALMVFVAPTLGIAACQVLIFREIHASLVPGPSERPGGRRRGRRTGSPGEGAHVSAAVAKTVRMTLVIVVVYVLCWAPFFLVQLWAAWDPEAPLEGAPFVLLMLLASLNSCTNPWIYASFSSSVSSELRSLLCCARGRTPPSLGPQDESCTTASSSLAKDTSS
Sequence of Vasopressin V1a/V2 (Homo sapiens) (P30518 whole entry, looked up): as the sequence (P30518 whole entry) above
Sequence of Vasopressin V1a/V2 (Homo sapiens) (P37288 whole entry, looked up): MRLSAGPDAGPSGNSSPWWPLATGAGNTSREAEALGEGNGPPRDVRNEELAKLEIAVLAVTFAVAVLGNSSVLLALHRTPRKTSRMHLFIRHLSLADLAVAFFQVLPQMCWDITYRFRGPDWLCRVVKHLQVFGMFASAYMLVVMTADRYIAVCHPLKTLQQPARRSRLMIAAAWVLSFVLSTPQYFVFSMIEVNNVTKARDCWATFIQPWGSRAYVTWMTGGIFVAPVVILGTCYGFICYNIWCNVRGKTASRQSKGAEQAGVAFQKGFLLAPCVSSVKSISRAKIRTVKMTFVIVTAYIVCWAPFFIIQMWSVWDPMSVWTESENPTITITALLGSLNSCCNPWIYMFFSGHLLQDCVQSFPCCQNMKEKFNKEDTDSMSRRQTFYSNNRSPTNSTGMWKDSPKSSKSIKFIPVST
Sequence of Vasopressin V1a receptor (Homo sapiens, UniProt P37288) (P37288 whole entry): as the sequence (P37288 whole entry, looked up) above
Sequence of Vasopressin V1a receptor (Rattus norvegicus, UniProt P30560) (P30560 whole entry): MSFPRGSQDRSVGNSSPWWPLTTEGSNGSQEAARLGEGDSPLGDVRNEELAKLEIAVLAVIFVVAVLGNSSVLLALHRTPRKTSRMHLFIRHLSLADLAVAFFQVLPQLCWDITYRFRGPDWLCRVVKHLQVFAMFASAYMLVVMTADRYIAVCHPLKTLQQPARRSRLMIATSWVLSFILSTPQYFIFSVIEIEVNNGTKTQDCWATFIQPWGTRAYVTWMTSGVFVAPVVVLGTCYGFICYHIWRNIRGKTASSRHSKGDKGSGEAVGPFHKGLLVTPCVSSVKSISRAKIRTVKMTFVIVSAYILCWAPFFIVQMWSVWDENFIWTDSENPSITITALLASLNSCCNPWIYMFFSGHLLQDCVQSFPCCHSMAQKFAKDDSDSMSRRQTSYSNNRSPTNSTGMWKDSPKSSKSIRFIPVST

SMILES	EC50 (Oxytocin receptor; read-out: EC50) [nM]	Ratio EC50 (Homo sapiens [1])	Ratio EC50 (Homo sapiens [2])	Efficacy [3] [%]	EC50 (Vasopressin V2 receptor [4]; read-out: EC50) [nM]	EC50 (Vasopressin V1b receptor) [nM]	Ratio EC50 [5]	EC50 (Vasopressin V1a receptor [6]) [nM]	EC50 (Vasopressin V2 receptor [4]; hek293, read-out: EC50) [nM]	EC50 (Vasopressin V2 receptor [4]; read-out: pEC50 (converted)) [nM]	EC50 (Oxytocin receptor; cho-k1, read-out: EC50) [nM]	EC50 (Oxytocin receptor; read-out: pEC50 (converted)) [nM]	EC50 (Vasopressin V1a receptor [7]; read-out: EC50) [nM]	Efficacy (Vasopressin V2 receptor [8]) [%]	EC50 (Vasopressin V1a receptor [7]; read-out: pEC50 (converted)) [nM]
CC[C@H](C)[C@@H]1NC(=O)[C@H](Cc2cccs2)NC(=O)[C@@H](N)CSSC[C@@H](C(=O)N2CCC[C@H]2C(=O)N[C@@H](CCN)C(=O)NCC(N)=O)NC(=O)[C@H](CC(N)=O)NC(=O)[C@H](CCC(N)=O)NC1=O (H-C[2Thi]IQNCP[Dab]G-NH2; disulfide 1-6)	29	270	53	< 70	120	150	220	0.54	–	–	–	–	–	–	–
CC[C@H](C)[C@@H]1NC(=O)[C@H](Cc2ccco2)NC(=O)[C@@H](N)CSSC[C@@H](C(=O)N2CCC[C@H]2C(=O)N[C@@H](CCN)C(=O)NCC(N)=O)NC(=O)[C@H](CC(N)=O)NC(=O)[C@H](CC(N)=O)NC1=O (H-C[Ala(2-furyl)]INNCP[Dab]G-NH2; disulfide 1-6)	780	32	55	< 70	–	460	> 710	14	> 10000	> 10000	–	–	–	–	–
CC[C@H](C)[C@@H]1NC(=O)[C@H](Cc2ccccc2)NC(=O)[C@@H](N)CSSC[C@@H](C(=O)N2CCC[C@H]2C(=O)N[C@@H](CCN)C(=O)NCC(N)=O)NC(=O)[C@H](CC(N)=O)NC(=O)[C@H](CCC(N)=O)NC1=O (H-CFIQNCP[Dab]G-NH2; disulfide 1-6)	9.1	52	18	< 70	73	26	140	–	–	–	–	–	–	–	–
CC[C@H](C)[C@@H]1NC(=O)[C@H](Cc2ccccc2)NC(=O)[C@@H](N)CSSC[C@@H](C(=O)N2CCC[C@H]2C(=O)N[C@@H](CCCN)C(=O)NCC(N)=O)NC(=O)[C@H](CC(N)=O)NC(=O)[C@H](CCC(N)=O)NC1=O (H-CFIQNCP[Orn]G-NH2; disulfide 1-6)	–	–	–	–	155	25	–	–	–	–	> 10000	> 10000	0.12	–	–
CC[C@H](C)[C@@H]1NC(=O)[C@H](Cc2ccccc2)NC(=O)[C@@H](N)CSSC[C@@H](C(=O)N2CCC[C@H]2C(=O)N[C@@H](CCCN)C(=O)NCC(N)=O)NC(=O)[C@H](CC(N)=O)NC(=O)[C@H](CCC(=O)NCC(C)C)NC1=O (H-CFIE(NHiBu)NCP[Orn]G-NH2; disulfide 1-6)	–	7.1	> 470	–	3000	150	140	21	–	–	> 10000	> 10000	–	< 70	–
CC[C@H](C)[C@@H]1NC(=O)[C@H](Cc2cscn2)NC(=O)[C@@H](N)CSSC[C@@H](C(=O)N2CCC[C@H]2C(=O)N[C@@H](CCN)C(=O)NCC(N)=O)NC(=O)[C@H](CC(N)=O)NC(=O)[C@H](CCC(N)=O)NC1=O (H-C[Ala(4-thiazolyl)]IQNCP[Dab]G-NH2; disulfide 1-6)	1200	22	63	< 70	2500	430	130	19	–	–	–	–	–	< 70	–
CC[C@H](C)[C@@H]1NC(=O)C2(CCC2)NC(=O)[C@@H](N)CSSC[C@@H](C(=O)N2CCC[C@H]2C(=O)N[C@@H](CCN)C(=O)NCC(N)=O)NC(=O)[C@H](CC(N)=O)NC(=O)[C@H](CCC(N)=O)NC1=O (H-C[Ac4c]IQNCP[Dab]G-NH2; disulfide 1-6)	180	68	190	< 70	380	64	400	0.94	–	–	–	> 10000	–	–	–
N=C(N)NCCC[C@H](NC(=O)[C@@H]1CCCN1C(=O)[C@@H]1CSSC[C@H](N)C(=O)N[C@@H](Cc2ccccc2)C(=O)N[C@@H](Cc2ccccc2)C(=O)N[C@@H](CCC(N)=O)C(=O)N[C@@H](CC(N)=O)C(=O)N1)C(=O)NCC(N)=O (H-CFFQNCPRG-NH2; disulfide 1-6)	–	–	–	–	1.4	16	–	0.15	–	–	–	–	0.07	–	0.0794
CC[C@H](C)[C@@H]1NC(=O)[C@H](Cc2ccccc2)NC(=O)[C@@H](N)CSSC[C@@H](C(=O)N2CCC[C@H]2C(=O)N[C@@H](CCN)C(=O)NCC(N)=O)NC(=O)[C@H](CC(N)=O)NC(=O)[C@H](CC(=O)NC)NC1=O (H-CFID(NHMe)NCP[Dab]G-NH2; disulfide 1-6)	–	2.2	> 2500	–	5300	8.7	1300	3.9	–	–	> 10000	> 10000	–	< 70	–
CCNC(=O)CC[C@@H]1NC(=O)[C@H]([C@@H](C)CC)NC(=O)[C@H](Cc2ccccc2)NC(=O)[C@@H](N)CSSC[C@@H](C(=O)N2CCC[C@H]2C(=O)N[C@@H](CCCN)C(=O)NCC(N)=O)NC(=O)[C@H](CC(N)=O)NC1=O (H-CFIE(NHEt)NCP[Orn]G-NH2; disulfide 1-6)	–	2.4	> 250	–	2600	97	66	39	–	–	> 10000	> 10000	–	< 70	–
CC[C@H](C)[C@@H]1NC(=O)[C@H](Cc2ccccc2)NC(=O)[C@@H](N)CSSC[C@@H](C(=O)N2CCC[C@H]2C(=O)N[C@@H](CCCN)C(=O)NCC(N)=O)NC(=O)[C@H](CC(N)=O)NC(=O)[C@H](CCC(=O)NO)NC1=O (H-CFIE(NHOH)NCP[Orn]G-NH2; disulfide 1-6)	–	5.8	> 830	–	170	70	14	12	–	–	> 10000	> 10000	–	–	–
CC[C@H](C)[C@@H]1NC(=O)[C@H](Cc2ccco2)NC(=O)[C@@H](N)CSSC[C@@H](C(=O)N2CCC[C@H]2C(=O)N[C@@H](CCCN)C(=O)NCC(N)=O)NC(=O)[C@H](CC(N)=O)NC(=O)[C@H](CC(N)=O)NC1=O (H-C[Ala(2-furyl)]INNCP[Orn]G-NH2; disulfide 1-6)	–	53	> 1000	–	–	530	> 1000	10	> 10000	> 10000	> 10000	> 10000	–	–	–
CC[C@H](C)[C@@H]1NC(=O)[C@H](Cc2cccs2)NC(=O)[C@@H](N)CSSC[C@@H](C(=O)N2CCC[C@H]2C(=O)N[C@@H](CCCN)C(=O)NCC(N)=O)NC(=O)[C@H](CC(N)=O)NC(=O)[C@H](CC(N)=O)NC1=O (H-C[2Thi]INNCP[Orn]G-NH2; disulfide 1-6)	–	14	> 660	–	–	220	> 660	15	> 10000	> 10000	> 10000	> 10000	–	–	–
CC[C@H](C)[C@@H]1NC(=O)[C@H](Cc2ccccc2)NC(=O)[C@@H](N)CSSC[C@@H](C(=O)N2CCC[C@H]2C(=O)N[C@@H](CCCNC(C)C)C(=O)NCC(N)=O)NC(=O)[C@H](CC(N)=O)NC(=O)[C@H](CC(N)=O)NC1=O (H-CFINNCP[Orn(iPr)]G-NH2; disulfide 1-6)	110	170	78	< 70	3700	250	2600	1.4	–	–	–	–	–	< 70	–
